Experimental data collected from several papers.
Each line is one published result; the experiments were not run side by side.
Effect on: cell growth or viability

| Structure (SMILES) | cell line | method | tested at | time | quantity | result |
| --- | --- | --- | --- | --- | --- | --- |
| CCCCCCCCC(=O)OC[C@H]1O[C@@](C#N)(c2ccc3c(N)ncnn23)[C@H](O)[C@@H]1O | HEp-2 | CCK-8 |  | 5 days | CC50 | 45.5 µM |
| [N-]=[N+]=N[C@]1(CO)O[C@@H](n2ccc(N)nc2=O)[C@@H](F)[C@@H]1O | Calu-3 | ATP luminescence |  | 72 h | CC50 | > 50 µM |
| COc1cccc(C=NNC(=S)NN)c1OC | TZM-bl | resazurin |  |  | CC50 | > 12.5 µM |
| NC(=O)c1ncn([C@@H]2O[C@H](CO)[C@@H](O)[C@H]2O)n1 | HEp-2 | CCK-8 |  | 5 days | CC50 | 176 µM |
| CCOC(=O)c1cc(O)c(O)c(O)c1 | MDBK | MTT |  | 72 h | CC50 | > 256 µg/mL |
| Nc1ccn([C@@H]2O[C@H](CO)[C@@H](O)C2(F)F)c(=O)n1 | MCF7 | MTT | 2.5 µg/mL | 24 h | viability | 51.3% |
| CN(Cc1cn(Cc2ccc(-c3nc4cc(-c5ccccc5)ccn4c3Nc3ccc(C(=O)O)cc3)cc2)nn1)c1cccc2c1C(=O)N(C1CCC(=O)NC1=O)C2=O (centres unmarked) | MCF7 |  |  | 72 h | CC50 | 129 µM |
| N#C[C@@]1(c2ccc3c(N)ncnn23)O[C@H](COC(=O)C2CCC(F)CC2)[C@@H](O)[C@H]1O (some centres unmarked) | HEp-2 | CCK-8 |  | 5 days | CC50 | 53.3 µM |
| CC(C)(C)c1cc([N+](=O)[O-])cc(C=O)c1O | TZM-bl | resazurin |  |  | CC50 | > 12.5 µM |
| O=C1CCC(N2C(=O)c3cccc(NCc4cn(Cc5ccc(-c6nc7cc(-c8ccccc8)ccn7c6Nc6ccc(C(=O)O)cc6)cc5)nn4)c3C2=O)C(=O)N1 (centres unmarked) | MCF7 |  |  | 72 h | CC50 | 105 µM |
| CC(=O)OC[C@H]1O[C@@H]([S-])[C@H](OC(C)=O)[C@@H](OC(C)=O)[C@@H]1OC(C)=O.CCP(CC)CC.[Au+] | THP-1 | ATP luminescence |  | 72 h | CC50 | 2.83 µM |
